Reference: article PMC9845116 (Saudi Pharmaceutical Journal : SPJ, 2022)
Read-outs that look alike come from different tables or passages of the source.

Tests used:
Format in all cases: cell-based
A549 = test: MTT cell viability assay, A549; conditions: for IC50: Homo sapiens, A549, 48 h, read-out: IC50(μM) A549
Hela = test: MTT cell viability assay, Hela; conditions: for IC50: 48 h
HepG2 = test: MTT cell viability assay, HepG2; conditions: for IC50: Homo sapiens, HepG2, 48 h, read-out: IC50(μM) HepG2
MCF-7 = test: MTT cell viability assay, MCF-7
[1] = test system: human liver cell line L-O2; test: Cytotoxic activity on human liver cells
Summary of the method: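 L-02 cells were grown in DMEM with 10 % FBS and 1 % penicillin–streptomycin at 37 °C, 5 % CO2, then seeded at 2 × 10^4 cells per well in 96-well plates. Test compounds were made as 20 mM DMSO stocks and applied at various concentrations for 48 h. MTT (5 mg/mL stock in PBS) was added for 4 h at 37 °C in the dark. Formazan was dissolved in DMSO and read at 490 nm; triplicate experiments.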

Hela cells [2] = test: Colony formation assay, Hela; conditions: 0.5 mM (so in the source), vs 5-Fu 5 μM
Summary of the method: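 HeLa cells were seeded at 1500 per well in six-well plates and grown 48 h in regular medium. Cells were exposed to test compound or 5-Fu (positive control) at indicated concentrations for 7 days. They were then PBS-washed, fixed with paraformaldehyde 30 min, stained with crystal violet 30 min, and photographed. Clone formation rate was quantified; mean ± SD of three separate experiments.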

MCF-7 cells = test: Colony formation assay, MCF-7; conditions: 0.5 mM (so in the source), vs 5-Fu 5 μM
Summary of the method: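 MCF-7 cells grown in DMEM with 10 % FBS and 1 % penicillin–streptomycin at 37 °C, 5 % CO2. Seeded at 1500 cells/well in six-well plates, grown 48 h, then exposed to test compound or 5-Fu for 7 days. Washed with PBS, fixed with paraformaldehyde for 30 min, stained with crystal violet for 30 min, photographed. Clone formation rate quantified; mean ± SD of three separate experiments.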

Hela cells [3] = test: Annexin V-FITC/PI apoptosis assay; conditions: 24 h (control 14.06 %)
Hela cells [4] = test: Hoechst 33,258 staining assay; conditions: increasing concentration 0.5-4 μM, 24 h
Summary of the method: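 HeLa cells seeded at 1 × 10^4/well in twelve-well plates and grown 24 h in regular medium. Treated 24 h with test compound (0, 0.5, 1, 2, 4 μM) or 5-Fu (5.0 μM). Washed twice with PBS, stained with Hoechst 33,258 for 30 min in the incubator, washed, then imaged by fluorescence microscopy for apoptotic nuclear and cell morphology.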

[5] = Homo sapiens, HeLa, read-out: IC50(μM) Hela, MTT, 48 h, Hela
[6] = Homo sapiens, MCF7, 48 h, read-out: IC50(μM) MCF-7, MTT, 48 h, MCF-7

Row | Compound | IC50 (A549) [µM] | IC50 (Hela; [5]) [µM] | IC50 (Hela; read-out: IC50(μM) Hela, MTT, Hela) [µM] | IC50 (HepG2) [µM] | IC50 (MCF-7; [6]) [µM] | IC50 (MCF-7; read-out: IC50(μM) MCF-7, MTT, 48 h, MCF-7) [µM] | inhibitory effect on cell viability over time, A549 (A549; MTT at 24 h, 48 h and 72 h) | fold potency than 5-fluorocrail, Hela (Hela; Hela cells, vs 5-Fu) | inhibitory effect on cell viability over time, Hela (Hela; MTT at 24 h, 48 h and 72 h) | inhibitory effect on cell viability over time, HepG2 (HepG2; MTT at 24 h, 48 h and 72 h) | fold potency than 5-fluorocrail, MCF-7 (MCF-7; MCF-7 cells, vs 5-Fu) | inhibitory effect on cell viability over time, MCF-7 (MCF-7; MTT at 24 h, 48 h and 72 h) | toxicity on normal cells [1] | colony formation, Hela (Hela cells [2]) | colony formation, MCF-7 (MCF-7 cells) | apoptosis index (Hela cells [3]; 0.5 μM) [%] | apoptosis index (Hela cells [3]; 1 μM) [%] | apoptosis index (Hela cells [3]; 2 μM) [%] | apoptosis index (Hela cells [3]; 4 μM) [%] | morphological changes of Hela cells (Hela cells [4])
1 | COc1cc(OC)c(C(=O)/C=C/c2ccc(-c3ccc(F)cc3)cc2)c(OC)c1 [B13, (E)-3-(4′-fluoro-[1,1′-biphenyl]-4-yl)-1-(2,4,6-trimethoxyphenyl)prop-2-en-1-one] | 40.6 ± 1.51 | 30.5 ± 0.89 | – | 25.6 ± 0.77 | 35.3 ± 1.14 | – | – | – | – | – | – | – | – | – | – | – | – | – | – | –
2 | COc1cc(OC)c(C(=O)/C=C/c2ccc(OCC3CCCCC3)cc2)c(OC)c1 [C3, (E)-3-(4-(cyclohexylmethoxy)phenyl)-1-(2,4,6-trimethoxyphenyl)prop-2-en-1-one] | > 100 | > 100 | – | > 100 | > 100 | – | – | – | – | – | – | – | – | – | – | – | – | – | – | –
3 | COc1cc(OC)c(C(=O)/C=C/c2cn(C)c3ccccc23)c(OC)c1 [B11, (E)-3-(1-methyl-1H-indol-3-yl)-1-(2,4,6-trimethoxyphenyl)prop-2-en-1-one] | > 100 | > 100 | – | > 100 | > 100 | – | – | – | – | – | – | – | – | – | – | – | – | – | – | –

Compounds with a lower IC50 (A549), results first:

Row | IC50 (A549) [µM] | IC50 (Hela; [5]) [µM] | IC50 (Hela; read-out: IC50(μM) Hela, MTT, Hela) [µM] | IC50 (HepG2) [µM] | IC50 (MCF-7; [6]) [µM] | IC50 (MCF-7; read-out: IC50(μM) MCF-7, MTT, 48 h, MCF-7) [µM] | Compound | inhibitory effect on cell viability over time, A549 (A549; MTT at 24 h, 48 h and 72 h) | fold potency than 5-fluorocrail, Hela (Hela; Hela cells, vs 5-Fu) | inhibitory effect on cell viability over time, Hela (Hela; MTT at 24 h, 48 h and 72 h) | inhibitory effect on cell viability over time, HepG2 (HepG2; MTT at 24 h, 48 h and 72 h) | fold potency than 5-fluorocrail, MCF-7 (MCF-7; MCF-7 cells, vs 5-Fu) | inhibitory effect on cell viability over time, MCF-7 (MCF-7; MTT at 24 h, 48 h and 72 h) | toxicity on normal cells [1] | colony formation, Hela (Hela cells [2]) | colony formation, MCF-7 (MCF-7 cells) | apoptosis index (Hela cells [3]; 0.5 μM) [%] | apoptosis index (Hela cells [3]; 1 μM) [%] | apoptosis index (Hela cells [3]; 2 μM) [%] | apoptosis index (Hela cells [3]; 4 μM) [%] | morphological changes of Hela cells (Hela cells [4])
4 | 5.19 ± 0.23 | 3.2 | 3.2 ± 0.21 | 5.81 ± 0.37 | 3.85 | 3.85 ± 0.28 | COc1cc(OC)c(C(=O)/C=C/c2ccc(Br)cn2)c(OC)c1 [B3, (E)-3-(5-bromopyridin-2-yl)-1-(2,4,6-trimethoxyphenyl)prop-2-en-1-one] | excellent inhibitory effect | over 10 fold | excellent inhibitory effect | excellent inhibitory effect | over 10 fold | excellent inhibitory effect | low toxicity to normal cells | slightly better than the positive control | slightly better than the positive control | 16.78 | 26.41 | 30.95 | 39.8 | cells shrinkage, nuclear division and formation of apoptotic bodies
5 | 10.7 ± 0.74 | 35 ± 0.83 | – | 17.6 ± 0.74 | 7.92 ± 0.59 | – | COc1cc(OC)c(C(=O)/C=C/c2cc3ccccc3[nH]c2=O)c(OC)c1 [B14, (E)-3-(3-oxo-3-(2,4,6-trimethoxyphenyl)prop-1-en-1-yl)quinolin-2(1H)-one] | – | – | – | – | – | – | – | – | – | – | – | – | – | –
